Results from ChEMBL document CHEMBL1821706, “Unprecedented citrinin trimer tricitinol B functions as a novel topoisomerase IIα inhibitor” (J Med Chem, 2011).

Legend:
HCT-116 = test: Cytotoxicity against human HCT116 cells after 72 hrs by SRB assay; type: functional, cell-based; conditions: HCT-116, 72 h
Summary of the method: (§1)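 Adherent human tumour lines were seeded and exposed in triplicate to graded compound concentrations at 37 °C for 72 h. Growth was read by sulforhodamine B staining. IC50 (50% growth inhibition) was obtained by the Logit method from at least three independent experiments and reported as mean ± SD.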

HL-60 = test: Cytotoxicity against human HL60 cells after 72 hrs by MTT assay; type: functional, cell-based; conditions: HL-60, 72 h
Summary of the method: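 Cells were treated in triplicate with graded concentrations for 72 h at 37 °C and read by MTT. IC50 is the concentration giving 50% growth inhibition, derived by the Logit method from at least three independent experiments and given as mean ± SD.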

KB [1] = test: Cytotoxicity against human KB cells after 72 hrs by SRB assay; type: functional, cell-based; summary of the method: as §1
KB [2] = test: Drug resistance index, ratio of IC50 for vincristine-resistant human KB cells to IC50 for human KB cells; type: functional
KB [3] = test: Cytotoxicity against vincristine-resistant human KB cells over expressing P-glycoprotein after 72 hrs by SRB assay; type: functional, cell-based; summary of the method: as §1

Row | SMILES | IC50 (HCT-116) | IC50 (HL-60) | IC50 (KB [1]) | Ratio IC50 (KB [2]) | IC50 (KB [3])
1 | CC1=C2C(=CO[C@H](C)[C@H]2C)C(O)=C(C(=O)O)C1=O [CITRININ] | > 10 µM | > 10 µM | > 10 µM |  | 
2 | Cc1c(O)cc(O)c2c1[C@H](C)[C@@H](C)OC2 [DECARBOXYDIHYDROCITRININ] | > 10 µM | > 10 µM | > 10 µM |  | 
3 | Cc1c2c(c3oc4cc(=O)c(C)c5c-4c(c3c1O)O[C@H](C)[C@H]5C)O[C@H](C)[C@H]2C [DICITRININ A] | > 10 µM | > 10 µM | > 10 µM |  | 
4 | COC1O[C@H](C)[C@@H](C)c2c(C)c(O)c3c(c21)Oc1cc(O)c(C)c2c1[C@H]3O[C@H](C)[C@H]2C (stereo partly drawn) [DICITRINOL A] | 4.54 µM | 5.98 µM | 5.05 µM |  | 
5 | COC1O[C@H](C)[C@@H](C)c2c(C)c3c(c(O)c21)[C@@H]1O[C@H](C)[C@@H](C)c2c(C)c(O)cc(c21)O3 (stereo partly drawn) [DICITRINOL B] | 5.8 µM | 6.06 µM | 5.15 µM |  | 
6 | Cc1c(O)c(C(=O)O)c(O)c2c1[C@H](C)[C@@H](C)OC2=O [DIHYDROCITRINONE] | > 10 µM | > 10 µM | > 10 µM |  | 
7 | Cc1c2c(c3oc4cc(=O)c(C)c5c-4c(c3c1O)O[C@H](C)[C@H]5C)CO[C@H](C)[C@H]2C [OXODICITRINOL A] | > 10 µM | 8.91 µM | > 10 µM |  | 
8 | Cc1c(O)c2c(c3c1[C@H](C)[C@@H](C)O3)Oc1cc(O)c(C)c3c1[C@H]2O[C@H](C)[C@H]3C [PENICITRINOL A] | > 10 µM | > 10 µM | > 10 µM |  | 
9 | CO[C@@]12O[C@H](C)[C@@H](C)C1=C(C)C(=O)C1=C2Oc2cc(O)c(C)c3c2[C@H]1O[C@H](C)[C@H]3C [PENICITRINOL B] | > 10 µM | > 10 µM | > 10 µM |  | 
10 | CO[C@@]12O[C@H](C)[C@@H](C)C1=C(C)C1=C(C2=O)[C@@H]2O[C@H](C)[C@@H](C)c3c(C)c(O)cc(c32)O1 [PENICITRINOL F] | > 10 µM | > 10 µM | > 10 µM |  | 
11 | CO[C@@]12Oc3cc(O)c(C)c([C@H](C)[C@@H](C)O)c3C=C1C(=O)C(C)=C1[C@H](C)[C@@H](C)O[C@]12O [PENICITRINOL G] | > 10 µM | > 10 µM | > 10 µM |  | 
12 | CC1=C2[C@H](C)[C@@H](C)O[C@@]2(O)[C@]2(O)Oc3cc(O)c(C)c([C@H](C)[C@@H](C)O)c3C=C2C1=O [PENICITRINOL H] | > 10 µM | > 10 µM | > 10 µM |  | 
13 | Cc1oc2c(c1C)c(C)c(O)c1c3c4c(c(C)c(=O)cc-4oc12)[C@H](C)[C@@H](C)O3 [PENICITRINONE B] | > 10 µM | > 10 µM | > 10 µM |  | 
14 | Cc1c(O)cc(O)cc1[C@H](C)[C@@H](C)O [PHENOL A] | > 10 µM | > 10 µM | > 10 µM |  | 
15 | CO[C@H]1O[C@H](C)[C@@H](C)c2c(C)c(O)c3c(c21)Oc1c([C@H]2O[C@H](C)[C@@H](C)c4c(C)c(O)cc(O)c42)c(O)c(C)c2c1[C@H]3O[C@H](C)[C@H]2C [TRICITRINOL A] | 8.57 µM | 8.17 µM | > 10 µM |  | 
16 | CC[C@]1(O)C[C@H]2CN(CCc3c([nH]c4ccccc34)[C@@](C(=O)OC)(c3cc4c(cc3OC)N(C=O)[C@H]3[C@@](O)(C(=O)OC)[C@H](OC(C)=O)[C@]5(CC)C=CCN6CC[C@]43[C@@H]65)C2)C1 [VINCRISTINE] |  |  | 0.02 µM | 55.97 | 1.29 µM
